For assay [1], the species on record is Homo sapiens. As to the kind of experiment: Inhibition of class 1 HDAC in human HCT116 cells assessed as upregulation of acetylated histone H3 levels at 2.5 uM after 6 hrs by Western blot method. The assay is classed as cell-based. For orientation: Immunoblotting shows a protein as a band on a membrane.
Assay [2] deals with HCT-116. In words: Antiproliferative activity against human HCT116 cells after 48 hrs by SRB assay. The class given is functional. To be noted: HCT-116, 48 h. In outline: (§1)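 Cells seeded at 3-5 x 10³ cells/well. A T0 plate was fixed with 10% TCA at drug addition, and the rest were incubated 48 h with compound or DMSO, then TCA-fixed and stained with 0.4% SRB in 1% AcOH. Dye was extracted with 10 mM trizma base and read at 515 nm.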
(Sulforhodamine B stains cellular protein and so reports cell mass.)

The next assay concerns A549. As to the kind of experiment: Antiproliferative activity against human A549 cells after 48 hrs by SRB assay. The class given is functional. To be noted: A549, 48 h. In outline:
as §1

The subject of a further assay is PC-3. As to the kind of experiment: Antiproliferative activity against human PC3 cells after 48 hrs by SRB assay. The class given is functional. The following applies: PC-3, 48 h. In outline:
as §1

Assay [3] relates to HCT-116. In words: Induction of apoptosis in human HCT116 cells assessed as increase in cleaved caspase 3 levels at 1.25 to 2.5 uM after 48 hrs Western blot method. The class given is functional, cell-based.
The subject of assay [4] is HCT-116. As to the kind of experiment: Induction of apoptosis in human HCT116 cells assessed as increase in cleaved PARP levels at 1.25 to 2.5 uM after 48 hrs Western blot method. The class given is functional, cell-based.
Assay [5] is filed under the species Homo sapiens. In words: Selectivity ratio of IC50 for full length human recombinant C-terminal GST-tagged HDAC2 to IC50 for full length human recombinant N-terminal GST-tagged HDAC6.
Assay [6] is filed under the species Homo sapiens. As to the kind of experiment: Selectivity ratio of IC50 for full length human recombinant C-terminal FLAG-His-tagged HDAC1 to IC50 for full length human recombinant N-terminal GST-tagged HDAC6.
Assay [7] concerns the target T1, Protein deacetylase HDAC6 (Homo sapiens) (UniProt Q9UBN7).
T1 sequence (whole entry): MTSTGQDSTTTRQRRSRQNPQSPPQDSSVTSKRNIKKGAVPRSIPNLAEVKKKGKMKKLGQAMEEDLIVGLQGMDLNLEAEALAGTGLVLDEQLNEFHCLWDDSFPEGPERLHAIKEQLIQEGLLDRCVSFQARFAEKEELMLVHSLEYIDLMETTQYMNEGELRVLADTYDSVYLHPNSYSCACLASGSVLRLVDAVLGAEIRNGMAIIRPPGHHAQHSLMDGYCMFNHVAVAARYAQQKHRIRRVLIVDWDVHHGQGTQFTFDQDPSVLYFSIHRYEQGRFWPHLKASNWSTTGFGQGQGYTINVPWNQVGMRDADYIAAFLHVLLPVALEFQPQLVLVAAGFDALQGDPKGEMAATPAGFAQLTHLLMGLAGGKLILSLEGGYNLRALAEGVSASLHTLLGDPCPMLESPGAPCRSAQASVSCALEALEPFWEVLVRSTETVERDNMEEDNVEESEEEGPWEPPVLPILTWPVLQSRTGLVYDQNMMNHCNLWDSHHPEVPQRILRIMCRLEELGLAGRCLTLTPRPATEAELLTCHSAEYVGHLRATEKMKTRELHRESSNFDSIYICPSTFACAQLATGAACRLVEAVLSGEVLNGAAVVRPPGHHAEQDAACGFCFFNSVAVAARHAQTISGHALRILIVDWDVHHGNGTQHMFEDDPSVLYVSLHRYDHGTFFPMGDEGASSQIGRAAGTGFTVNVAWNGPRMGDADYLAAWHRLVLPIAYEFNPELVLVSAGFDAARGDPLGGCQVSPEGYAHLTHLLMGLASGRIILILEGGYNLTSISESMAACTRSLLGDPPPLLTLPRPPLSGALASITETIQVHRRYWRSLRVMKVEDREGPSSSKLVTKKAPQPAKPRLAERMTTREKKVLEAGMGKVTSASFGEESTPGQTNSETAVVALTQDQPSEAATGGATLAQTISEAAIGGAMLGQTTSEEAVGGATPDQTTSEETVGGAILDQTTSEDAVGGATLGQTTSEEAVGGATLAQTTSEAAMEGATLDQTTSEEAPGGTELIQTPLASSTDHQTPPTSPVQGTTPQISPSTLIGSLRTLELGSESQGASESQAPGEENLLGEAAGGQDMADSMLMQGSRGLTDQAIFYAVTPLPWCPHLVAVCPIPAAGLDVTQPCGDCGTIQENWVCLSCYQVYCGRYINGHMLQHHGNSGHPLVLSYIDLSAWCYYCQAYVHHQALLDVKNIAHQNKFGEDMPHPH
In words: Inhibition of HDAC6 in human HCT116 cells assessed as upregulation of acetylated tubulin levels at 2.5 uM after 6 hrs by Western blot method. The class given is cell-based. In outline:
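HCT116 cells treated 6 h with compound, then lysates probed by western blot for acetyl-tubulin, with ECL detection.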

The next assay has as its target Histone deacetylase 1 (Homo sapiens, UniProt Q13547). As to the kind of experiment: Inhibition of full length human recombinant C-terminal FLAG-His-tagged HDAC1 expressed in Sf21 cells using RHKK(Ac) as substrate after 60 mins by fluorimetric method.
The target in assay [8] is T2, Protein deacetylase HDAC6 (Homo sapiens, UniProt Q9UBN7).
T2 sequence (Q9UBN7 whole entry): T1 sequence (whole entry)
In words: Inhibition of full length human recombinant N-terminal GST-tagged HDAC6 expressed in Sf9 cells using RHKK(Ac) as substrate after 90 mins by fluorimetric method.

The test system of assay [9] is HCT-116. In words: Anticlonogenic activity against human HCT116 cells after 24 hrs by crystal violet staining-based assay. The assay is classed as functional, cell-based. A digest of the protocol:
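Cells exposed to a range of concentrations or DMSO vehicle for 24 h, washed, trypsinized and replated at 500 cells/well; after 14 days colonies were fixed and stained with 0.5% crystal violet in 70% EtOH. Colonies of more than 50 cells were counted, and survival fraction was taken relative to DMSO control.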

The next assay has as its target Histone deacetylase 2 (Homo sapiens, UniProt Q92769). In words: Inhibition of full length human recombinant C-terminal GST-tagged HDAC2 expressed in insect cells using RHKK(Ac) as substrate after 60 mins by fluorimetric method.
Assay [10] concerns HCT-116. As to the kind of experiment: Cell cycle arrest in human HCT116 cells assessed as accumulation at sub-G1 phase after 48 hrs by propidium iodide staining-based flow cytometric method. The class given is functional. In outline: (§2)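 HCT116 cells treated 48 h, then fixed overnight in 75% EtOH at -20 °C and washed in cold PBS. They were incubated 30 min at room temperature in 0.1 M phosphate-citric acid buffer (pH 7.8) and stained with propidium iodide buffer containing 0.1% Triton X-100 and RNase A. The sub-G1 fraction was measured by flow cytometry.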
Background: Flow cytometry measures light scatter and fluorescence of single cells or particles in a stream.

For assay [11], the system named is HCT-116. In words: Cell cycle arrest in human HCT116 cells assessed as accumulation at sub-G1 phase at 5 uM after 48 hrs by propidium iodide staining-based flow cytometric method. The class given is functional. A digest of the protocol: as §2

Consider two molecules from ChEMBL document CHEMBL3994606, “Ring-opened tetrahydro-γ-carbolines display cytotoxicity and selectivity with histone deacetylase isoforms” (Eur J Med Chem, 2017).

pIC50: −log10 of the molar value. Calls of active or inactive are those of the source. The rule behind the calls is not given here.

The term GI50 denotes the concentration giving 50% growth inhibition. Broadly, the pIC50 is −log10 of the IC50, conventionally taken in molar units.

Histone deacetylase 1, sequence (Q13547 whole entry): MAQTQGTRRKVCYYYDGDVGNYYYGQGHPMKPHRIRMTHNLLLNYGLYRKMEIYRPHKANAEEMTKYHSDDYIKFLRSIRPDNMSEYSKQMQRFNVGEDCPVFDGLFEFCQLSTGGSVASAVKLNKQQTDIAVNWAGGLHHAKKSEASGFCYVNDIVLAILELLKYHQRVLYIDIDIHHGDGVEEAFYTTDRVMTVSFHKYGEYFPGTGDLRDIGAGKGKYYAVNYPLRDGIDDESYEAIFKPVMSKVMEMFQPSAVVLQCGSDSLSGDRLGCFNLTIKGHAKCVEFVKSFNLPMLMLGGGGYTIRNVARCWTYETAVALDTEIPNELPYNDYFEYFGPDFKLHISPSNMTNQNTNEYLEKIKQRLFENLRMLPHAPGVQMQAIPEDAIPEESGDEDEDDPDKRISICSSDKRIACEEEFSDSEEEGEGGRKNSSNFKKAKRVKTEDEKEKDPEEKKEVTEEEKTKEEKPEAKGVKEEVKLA
Histone deacetylase 2, sequence (Q92769 whole entry): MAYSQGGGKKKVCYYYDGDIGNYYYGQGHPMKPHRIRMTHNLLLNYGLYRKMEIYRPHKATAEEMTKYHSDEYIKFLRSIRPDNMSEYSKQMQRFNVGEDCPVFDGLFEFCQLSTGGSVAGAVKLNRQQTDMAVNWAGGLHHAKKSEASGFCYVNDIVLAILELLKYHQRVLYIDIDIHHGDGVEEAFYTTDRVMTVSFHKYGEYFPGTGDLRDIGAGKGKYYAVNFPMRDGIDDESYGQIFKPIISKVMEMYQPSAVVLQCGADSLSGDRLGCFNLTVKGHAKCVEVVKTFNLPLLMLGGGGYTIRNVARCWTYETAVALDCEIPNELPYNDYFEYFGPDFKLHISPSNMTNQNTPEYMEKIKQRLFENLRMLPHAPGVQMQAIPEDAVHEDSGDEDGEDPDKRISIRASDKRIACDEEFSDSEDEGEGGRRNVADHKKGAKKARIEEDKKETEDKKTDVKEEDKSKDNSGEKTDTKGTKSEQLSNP

Take `Cc1c(CN(C)C)c2ccccc2n1S(=O)(=O)c1ccc(/C=C/C(=O)NO)cc1`: the “Acetylated histone H3 upregulation (qualitative)” value in the assay listed under Homo sapiens [1] was “inactive”. The concentration for 50% growth inhibition (GI50) with HCT-116 [2] stood at 0.55 µM; with A549 it was 1.56 µM; in the assay with PC-3, 0.7 µM. Besides, the result with HCT-116 [3] and in the assay with HCT-116 [4] was Active. For the same molecule, the Ratio IC50 came out at 20 in the assay filed under Homo sapiens [5] and 63 in the assay listed under Homo sapiens [6]. In addition, the “Acetylated tubulin upregulation (qualitative)” value in [7] is “Active”. Further, the figures for the pIC50 (on Histone deacetylase 1; in [8]; at Histone deacetylase 2) were 5.40, 7.20 and 5.90, respectively. Also, the Activity result in the assay with HCT-116 [9] and in the assay with HCT-116 [10] was “Dose-dependent effect” throughout.
For `CN1CCc2c(c3ccccc3n2Cc2ccc(C(=O)NO)cc2)C1` [TUBASTATIN A], the GI50 with HCT-116 [2], with A549 and in the assay with PC-3 was above 5 µM each time. Further, the outcome in the assay with HCT-116 [3] and with HCT-116 [4] was inactive. In addition, in the assay on HCT-116 [11], the result was Active.
